# Compound activity as filed in PubChem.
# Sampled rows, rich in hits. Any-hit rate of the full collection: about 3.5%.
# RGS4 block – human RGS4 inhibition; HEK293 M3R/RGS4 inducible, Fluo-4 calcium flux; active compounds read high; triggered by carbachol at its EC20; B-score at 10 µM; actives 0.45% (n = 310,000); AID 463165;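 active = B-score, a plate-corrected calcium signal, over three deviations above library mean, with baseline fluorescence within five deviations of library mean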;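 also: RGS4 expression induced by doxycycline in cells with stable M3 receptor; B-score is computed from the integrated fluorescence ratio over baseline after carbachol; higher B-score means a larger calcium signal and so more RGS4 inhibition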
# Target sequence (P49798 whole entry, looked up): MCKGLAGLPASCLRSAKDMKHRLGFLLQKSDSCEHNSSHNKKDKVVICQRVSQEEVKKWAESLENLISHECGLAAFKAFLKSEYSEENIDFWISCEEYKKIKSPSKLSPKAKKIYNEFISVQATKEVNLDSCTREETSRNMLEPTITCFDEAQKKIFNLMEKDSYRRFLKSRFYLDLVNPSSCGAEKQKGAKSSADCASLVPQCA
# MrgX1 PAM – human MrgX1 positive allosteric modulation, primary screen; MrgX1-HEK293, Fluo-4 calcium flux, FDSS; active compounds read high; B-score at 10 µM; actives 0.63% (n = 310,000);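 active = plate-corrected calcium response at least 3 library SD above typical, normal starting fluorescence, not activating the receptor alone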;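 also: compound read alongside a low EC10 to EC30 dose of BAM8-22 agonist; peak minus trough fluorescence over baseline measured at the second addition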
# Target sequence (Q96LB2 whole entry, looked up): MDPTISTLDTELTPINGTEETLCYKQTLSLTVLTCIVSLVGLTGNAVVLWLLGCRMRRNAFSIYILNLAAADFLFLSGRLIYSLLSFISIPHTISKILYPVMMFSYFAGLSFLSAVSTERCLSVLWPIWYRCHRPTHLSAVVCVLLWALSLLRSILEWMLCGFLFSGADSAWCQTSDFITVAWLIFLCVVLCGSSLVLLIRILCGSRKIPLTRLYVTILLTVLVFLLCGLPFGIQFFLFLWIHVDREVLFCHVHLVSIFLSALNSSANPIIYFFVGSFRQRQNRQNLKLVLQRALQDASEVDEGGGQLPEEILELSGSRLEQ
# RGS4 act – potentiators or activators of RGS4; AID 463111; B-score at 10 µM; actives 0.92% (n = 310,000); HEK293 M3R/inducible RGS4, carbachol calcium flux Fluo4; active compounds read low;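 active = B-score of the integrated calcium signal more than 4 SD below the library mean, with starting fluorescence not abnormally high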;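 also: negative B-score means reduced calcium response which marks RGS4 activation or potentiation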
#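 test system = M3R-expressing HEK293 line, RGS4 induced by doxycycline | probe or stimulus = carbachol at ECmax as muscarinic agonist stimulus | timing = dye loading 30 min 37 °C, buffer rest 30 min RT | signal = calcium dye Fluo4 fluorescence | evaluation = B score from integrated fluorescence ratio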
# MrgX1 ag – activates human MrgX1 receptor signaling. Q96LB2. MrgX1-HEK293 cells, Fluo-4 calcium fluorescence, agonist mode; active compounds read high. B-score at 10 µM. actives 0.44% (n = 310,000). AID 588627;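 active = calcium response B-score plate-corrected fluorescence ratio at least 3 library SD, with starting fluorescence B-score inside 5 SD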
#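 Assay system: stable human MrgX1 HEK293 cell line. Quantity: 15,000 cells per well. Schedule: cells plated overnight, dye loaded 0.5 h 37 °C, 0.5 h room temperature. Detection: Fluo-4 NW calcium-flux fluorescence, kinetic read. Read-out basis: peak-minus-minimum fluorescence over baseline, converted to B scores. Control set: positive and negative control wells on each plate.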
# MrgX1 antag – blocks BAM8-22 activation of human MrgX1 receptor. Q96LB2. B-score at 10 µM. actives 1.3% (n = 310,000). MRGX1-HEK293 calcium flux, Fluo-4, BAM8-22 antagonism; active compounds read low;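 active = calcium-response B-score plate-corrected more than 3 library SD below zero, starting fluorescence within 5 deviations, no agonist response on first addition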;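 also: peak minus trough fluorescence over baseline after final BAM8-22 challenge near maximal dose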
# RGS4 act valid – RGS4 activation, validation assay; shares compounds with RGS4 act; HEK293 M3R/RGS4 inducible, carbachol calcium flux Fluo4; inhibition, % at 10 µM; actives 89% (n = 1,100);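 active = inhibition above 3 SD of the buffer control wells, cut at about 41% in these data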;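 also: signal is the integrated peak-minus-minimum Fluo4 fluorescence over baseline ratio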
# M3R Ca counter – RGS4 activator counter-screen hit in non-induced cells. HEK293 M3R non-induced RGS4, Fluo4 calcium flux; after carbachol challenge at its EC90. shares compounds with RGS4 act. actives 82% (n = 1,100). inhibition, % at 10 µM;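 active = inhibition exceeding 3 SD of buffer-only control wells, cut at about 26% in these data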;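 also: percent drop in integrated peak-minus-baseline over baseline Fluo4 ratio after carbachol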
# An asterisk follows results filed as active; i = inactive; . = no result shown.
SMILES,RGS4 block,MrgX1 PAM,RGS4 act,MrgX1 ag,MrgX1 antag,RGS4 act valid,M3R Ca counter
Cc1cc(NC(=O)c2cnn3c(C(F)(F)F)cc(-c4ccccc4)nc23)no1,i,i,-10.2*,i,i,93.5*,74.3*
CCO[C@H]1OC(C(=O)N2CCN(C)CC2)=C[C@@H](C)[C@@H]1CCCO,i,i,i,i,i,.,.
CCCN(CC(=O)Nc1ccccc1C)C(=O)c1ccc(Cl)c(S(=O)(=O)N2CCCC2)c1,i,i,i,i,i,.,.
O=C(COc1ccc(Br)cc1)N1CCNC1=O,i,i,i,i,i,.,.
Cc1ccc(C)c(N(C)C(=O)c2cc3c(=O)[nH]c4ccc(C)cc4c3s2)c1,i,i,i,i,i,.,.
Clc1ccccc1C1CC(c2ccccc2)=Nc2ccccc2N1 (configuration not stated),i,i,-7.42*,i,i,.,.
Cc1cc(C)cc(NC(=O)N(CCC#N)Cc2cccs2)c1,i,i,i,i,i,.,.
Nc1nc(CSc2nc3ccccc3s2)nc(N2CCCCC2)n1,i,i,i,i,i,.,.
Cc1cc(F)ccc1Oc1cc(NN2CCCCC2)c([N+](=O)[O-])cc1[N+](=O)[O-],i,i,i,i,i,.,.
CC(=O)OCC1=C(C(=O)O)N2C(=O)C(NC(=O)c3ccc(F)cc3)C2SC1 (configuration not stated),i,i,i,i,i,.,.
CC(=O)c1ccc(N2CCN(C(=O)c3cc(-c4ccncc4)nc4ccc(Br)cc34)CC2)cc1,i,i,-9.29*,i,i,68.5*,0.0
Cc1cc(NCCN2CCOCC2)n2c(nc3ccccc32)c1C#N,i,i,i,i,i,.,.
COc1cccc(C(=O)C2CCCN(Cc3cccc(-n4nc(C)cc4C)c3)C2)c1 (configuration not stated),i,i,-9.79*,i,i,93.0*,75.3*
Cc1ccc(O)c(NC(=O)c2noc3c2CCc2ccccc2-3)c1,i,i,i,i,i,.,.
Cc1cc(N2CCOCC2)n2ncc(-c3ccccc3)c2n1,i,i,i,i,i,.,.
COc1ccc(CN2CCCC(C(=O)c3ccc4c(c3)OCO4)C2)c(F)c1 (configuration not stated),i,i,-8.33*,i,i,91.0*,80.8*
CC(C)C[C@H](NC(=O)c1[nH]cnc1C(=O)Nc1ccc(CNC(=O)OC(C)(C)C)cc1)C(=O)OC(C)(C)C,i,i,-7.04*,i,i,.,.
FC(F)(F)c1nc(-c2cccs2)ncc1-c1nnnn1-c1ccc(Cl)cc1,i,i,-8.89*,i,i,92.5*,57.8*
CCN(CC)c1ccc(/C=C2/C(=O)c3ccc(C(=O)O)cc3C2=O)cc1,.,i,.,i,i,.,.
Cc1ccc(OC(=O)C2c3ccccc3Oc3ccccc32)cc1C,i,i,-7.76*,i,i,.,.
O=C(CCS(=O)(=O)c1ccc(Cl)cc1)NCCc1c[nH]c2ccccc12,i,i,i,i,i,.,.
O=C(N/N=C/c1ccccn1)c1cc(Br)ccc1O,i,i,i,26.9*,i,.,.
COc1ccc(NS(=O)(=O)c2cccc(C(=O)NNC(=O)CNC(=O)c3ccc(C)cc3)c2)cc1,i,i,i,i,i,.,.
O=C(Nc1ccc(Oc2ccccc2)nc1)C1CCCCN1Cc1ccc(O)cc1 (configuration not stated),i,i,-8.16*,i,i,74.0*,28.3*
Cc1ccc2[nH]c3c(c2c1)CN(C(=O)CN1CCN(c2cccc(C)c2C)CC1)CC3,i,i,i,i,i,.,.
SMILES,RGS4 block,MrgX1 PAM,RGS4 act,MrgX1 ag,MrgX1 antag,RGS4 act valid,M3R Ca counter
COC(=O)C1=C(C(=O)OC)[N+]2=C3N(C(=O)NC2(C)C)[C@H](CO)C[C@@]32c3ccccc3N(Cc3ccccc3)[C@@H]12,i,i,i,i,i,.,.
CN(Cc1ccc(F)cc1)C(=O)c1cccc(S(=O)(=O)N2CCN(c3ccc(F)cc3)CC2)c1,i,i,-7.62*,i,i,40.5*,83.8*
COC(=O)c1cc2ccsc2n1Cc1cc(=O)n2ccccc2n1,i,i,-10*,i,i,89.5*,62.8*
CCCCNc1c2c3c(cccc3n(C)c1=O)C(=O)c1ccccc1-2,i,i,-11.6*,i,i,100.0*,96.8*
Cc1nc(CNS(=O)(=O)c2cccs2)cs1,i,i,i,i,i,.,.
CCOC(=O)C1(CCCc2ccccc2)CCN(Cc2nccn2CC)CC1,i,i,-11.4*,i,i,92.0*,83.8*
Cc1cccc(OCC(=O)NC2CCCC2)c1,i,i,i,i,i,.,.
COc1cccc(NC(=O)C(OC(=O)c2ccc([N+](=O)[O-])o2)c2ccccc2)c1 (configuration not stated),i,i,i,i,i,.,.
NCCCC(=O)N1c2ccccc2Sc2ccc(Cl)cc21,i,i,-7.88*,i,i,91.0*,84.8*
CC(=O)NCC(=O)N(c1c(C)n(C)n(-c2ccccc2)c1=O)C1(C(=O)NC2CCCC2)CCCCC1,i,14.8*,i,i,i,.,.
O=S(=O)(Nc1cc(Cl)ccc1N1CCCCC1)c1cccs1,i,i,i,i,-13.2*,.,.
N#CC(C#N)=c1ccc2c(c1)N1C3=C(CCCC3)CC3CCCCC31N=2 (configuration not stated),i,i,-8.24*,i,i,84.0*,83.8*
CCC(=O)OCCNc1cc(SCCC(=O)OC)c2nonc2c1[N+](=O)[O-],i,i,i,i,i,.,.
Cc1ccc2[nH]c3c(c2c1)CCC3=O,i,i,i,i,i,.,.
Oc1ccc(/C=N/NC(=S)NCCN2CCOCC2)c(O)c1,i,i,i,i,i,.,.
